Shown are actives, neighbours in structure and some others; about 1.9% of the full set was active somewhere.
core dimer inh – blocks dimerization of HCV core protein; hit rate 0.33% among 300,000; inhibition, % at 5 µM; TR-FRET GST/Flag-core106 dimerization, 1536-well;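 active = inhibition above the mean of all tested compounds plus 3 SD, set per screening campaign, cut at about 45% in these data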
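Assay system: GST-tagged and Flag-tagged HCV core protein residues 1-106 / Times: compound-protein-antibody incubation 4 h at 22.5 °C / Signal: time-resolved FRET, ex 340 nm, em 617 and 671 nm / Evaluation: % inhibition based on acceptor/donor emission ratio / Benchmarks: wells lacking GST-core106 and wells with excess unlabelled core106 / Repeats: singlicate, one well per compound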
Pemphigus Ab inh – inhibitors of pemphigus antibody binding to human desmoglein-3; P32926; DSG3-coupled beads, scFv-anti-DSG3-GFP binding, flow cytometry; active compounds read low; binding (percent of control), % at 10 µM; hit rate 0.48% among 310,000;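 active = binding more than 3 SD below its plate's average and above zero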;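 also: hits lower antibody fragment binding to DSG3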
Rce1 inhib – blocks yeast Ras-converting enzyme; hit rate 0.27% among 290,000; yeast membranes, quenched prenylated peptide cleavage fluorescence; calls only; Q03530;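 active = fall in fluorescence gain of 50% or more versus controls, with final raw signal at or below 3038400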;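 also: plate controls were neutral control wells for no effect and wells lacking membranes for full effect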
Target sequence (Q03530 whole entry, looked up): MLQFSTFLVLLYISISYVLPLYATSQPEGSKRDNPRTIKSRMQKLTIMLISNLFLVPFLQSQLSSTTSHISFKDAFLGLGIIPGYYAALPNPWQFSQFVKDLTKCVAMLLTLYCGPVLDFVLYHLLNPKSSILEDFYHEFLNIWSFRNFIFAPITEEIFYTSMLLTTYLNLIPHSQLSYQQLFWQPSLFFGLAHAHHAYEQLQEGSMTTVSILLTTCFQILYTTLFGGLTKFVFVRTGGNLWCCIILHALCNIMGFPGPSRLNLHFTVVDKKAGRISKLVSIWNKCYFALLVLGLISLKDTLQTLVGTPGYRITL
TbMetRS inhib – Trypanosoma brucei MetRS inhibition; inhibition, % at 11.9 µM; purified T. brucei MetRS, ATP depletion, Kinase-Glo luminescence; hit rate 0.4% among 360,000;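 active = inhibition above a per-plate cutoff of the control wells' mean inhibition plus 3 SD, cut at about 5.5% in these data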;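 also: 0% = DMSO wells median and 100% = median of wells with control inhibitor compound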
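Material: T. brucei methionyl-tRNA synthetase, purified; reagent: substrates ATP, L-methionine and bulk Escherichia coli tRNA; dosing: 11.9 µM single point; timing: 15 min plus 2 h at 25 °C; detection: luminescence of leftover ATP; evaluation: % inhibition; control set: DMSO-only wells as low control; replicates: singlicate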
NadD block – NadD (S. aureus) enzyme inhibition. purified NadD enzyme, colorimetric absorbance read-out. inhibition, % at 20 µM. hit rate 0.78% among 360,000. AID 602399; in the data active = inhibition above about 26%
TbMetRS confirm – Trypanosoma brucei MetRS inhibition confirmed | shares compounds with TbMetRS inhib | T. brucei MetRS enzyme, luminescence (ATP depletion) | inhibition, % at 11.9 µM | AID 624412 | hit rate 93% among 1,400; in the data active = inhibition above about 7%
Jurkat cytotox – counter-screen for T. brucei MetRS inhibitors: Jurkat cell cytotoxicity | shares compounds with TbMetRS inhib | Jurkat cells viability, ATP luminescence | inhibition, % at 8.3 µM | hit rate 12% among 1,400 | AID 624413; in the data active = inhibition above about 15%;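 also: 0% = vehicle and 100% = reference inhibitor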
TbMetRS FP orth – inhibits T. brucei methionyl tRNA synthetase in orthogonal FP test; shares compounds with TbMetRS inhib; purified T. brucei MetRS, fluorescence polarization; inhibition, % at 11.9 µM; hit rate 44% among 1,400; AID 651607; in the data active = inhibition above about 17%;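 also: 0% = vehicle wells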
Active calls of the source: *; i = inactive; . = no result shown.

SMILES	core dimer inh	Pemphigus Ab inh	Rce1 inhib	TbMetRS inhib	NadD block	TbMetRS confirm	Jurkat cytotox	TbMetRS FP orth
O=C(Cc1ccc(Br)cc1)N1CCCCCC1	-2.9	93.5	i	-0.2	-3.7	.	.	.
Cc1ccc(-c2nnn(CC(=O)NCC3CC3)n2)o1	0.0	.	i	-0.7	4.1	.	.	.
NC(N)=N/N=C/c1cccc([N+](=O)[O-])c1O	1.0	106.4	.	-0.3	0.3	.	.	.
CC(C)c1ccc(N)c(S(=O)(=O)O)c1	-1.4	92.6	i	7.7*	-4.4	1.9	0.3	6.3
O=C(COC(=O)Cn1cnc2ccccc21)Nc1cccc(S(=O)(=O)N2CCOCC2)c1	-0.7	97.0	i	35.1*	-1.8	56.8*	1.8	31.5*
OC(c1cccc(F)c1)c1ncc(-c2ccc3ccccc3c2)[nH]1 (configuration not stated)	.	.	.	1.4	4.6	.	.	.
O=C(O)c1cn(-c2ccc(F)cc2)c2cc(Cl)c(F)cc2c1=O	-2.0	116.2	i	-0.5	-4.2	.	.	.
COCCCN1CC(=O)N2C(c3cccc(OC)c3)c3[nH]c4ccccc4c3C[C@H]2C1=O (some centres not stated)	-12.4	102.7	i	11.5*	0.2	24.4*	3.5	6.1
O=C(NNS(=O)(=O)c1ccccc1)c1ccc(S(=O)(=O)N2CCCCC2)cc1	-2.9	102.0	i	-1.0	2.2	.	.	.
CCCOc1ccc(/C=C/C(=O)Nc2ccc([N+](=O)[O-])cc2)cc1	15.8	101.9	i	-0.2	0.0	.	.	.
Cc1nc2nc(SCc3nc4ccccc4[nH]3)[nH]c2cc1Br	-2.6	113.3	i	13.0*	3.6	17.8*	-0.2	11.6
O=C(CCCCn1c(=O)[nH]c2ccccc2c1=O)N1CCN(c2cccc(C(F)(F)F)c2)CC1	11.5	.	i	12.0*	-6.0	14.0*	8.0	4.5
O=S(=O)(c1ccccc1)N(Cc1ccccc1)c1ccccn1	-6.2	102.9	i	0.6	4.4	.	.	.
Clc1ccc(C2[C@H]3CN(CC4CCCCC4)[C@H](c4ccccc4)C34CC2(c2ccccc2)C4)cn1 (some centres not stated)	-8.8	98.7	i	-0.3	13.1	.	.	.
O=[N+]([O-])c1[nH]cnc1/C=C/c1ccccc1	-1.3	88.0	i	5.6*	2.3	10.1*	3.8	-0.3
CCCCn1c(/N=C/c2ccc(N(C)C)cc2)nc2ccccc21	-6.7	692.4	i	3.3	-5.4	.	.	.
CCN(C(=O)CSc1nnc(-c2ccccc2Br)o1)C1CCS(=O)(=O)C1 (configuration not stated)	0.8	102.3	i	-1.1	-0.5	.	.	.
COC(=O)CC1(c2cccc3ccccc23)C(=O)c2ccccc2C1=O	1.1	102.6	i	-1.4	-4.7	.	.	.
N#CC1=C(N)Oc2c(ccc3cccnc23)C1c1ccccc1 (configuration not stated)	7.2	95.0	i	-0.5	8.2	.	.	.
COc1ccc(/C=N/NC(=O)c2ccc(Cl)cc2)cc1Cn1cc(Cl)cn1	6.2	83.2	i	-0.4	4.6	.	.	.
O=C(Cc1ccc(Cl)c(Cl)c1)Nc1cccc(S(=O)(=O)N2CCOCC2)c1	-1.2	.	i	58.8*	-8.6	76.5*	0.3	65.0*
CCCN1CC(=O)N2C(c3ccccc3)c3[nH]c4ccccc4c3C[C@H]2C1=O (some centres not stated)	.	102.0	i	0.7	6.7	.	.	.
Cc1ccc2nc(/C(C#N)=C\c3cc(O)ccc3[N+](=O)[O-])[nH]c2c1	-1.1	97.2	i	13.7*	0.8	38.0*	-7.0	9.1
Cc1ccc[n+](C2C(c3ccc([N+](=O)[O-])cc3)C(C#N)=C([S-])NC2(O)C2CC2)c1 (configuration not stated)	8.2	96.8	i	-0.8	7.2	.	.	.
O=C(N[C@@H]1C/C=C\C[C@@H](CC(=O)N(CCO)Cc2ccccc2)C(=O)N[C@@H](c2ccccc2)COC1=O)OCC1c2ccccc2-c2ccccc21	.	97.1	.	-0.1	17.5	.	.	.
SMILES	core dimer inh	Pemphigus Ab inh	Rce1 inhib	TbMetRS inhib	NadD block	TbMetRS confirm	Jurkat cytotox	TbMetRS FP orth
Cc1ccc(N2C(=O)C3Sc4[nH]c(=O)sc4C(c4ccccc4)C3C2=O)cc1 (configuration not stated)	7.1	107.0	.	-0.2	1.7	.	.	.
O=C(Nc1ncccc1O)c1cc2ccccc2o1	-9.0	92.0	i	-0.5	2.7	.	.	.
O=C(CCC(=O)Nc1cccc([N+](=O)[O-])c1)N/N=C/c1cccs1	.	103.2	i	44.4*	-4.1	69.3*	6.7	47.9*
O=C1C2C3C=CC(O3)C2C(=O)N1Cc1ccncc1 (configuration not stated)	.	81.9	.	-0.4	-0.5	.	.	.
COc1ccccc1C(=O)OCC(=O)Nc1ccccc1OC(F)F	-3.3	109.1	i	-0.8	-2.4	.	.	.
C=CCNc1ncnc2c1[nH]c1ccccc12	-1.6	104.0	i	20.6*	3.8	35.3*	14.5	14.6
CC1(C)CC(N2CCN(CCO)CC2)=CC(=S)N1	-5.2	101.5	i	6.2*	-5.6	3.4	-0.1	-3.5
S=C(NCc1cccs1)Nc1cccc(Cl)c1	-4.6	99.9	i	2.5	-12.1	.	.	.
Oc1cccc(Nc2nc(O)c(/C=C3\C=Nc4ccccc43)s2)c1	1.6	78.3	.	17.2*	21.3	21.4*	5.1	28.2*
O=C(NCCCCCCNC(=O)c1ccccc1O)c1ccccc1O	2.2	101.8	i	6.7*	-8.0	13.6*	7.8	6.3
C=CCc1ccc(OC(=O)c2ccccc2)c(OC)c1	-8.4	103.7	i	-1.0	-2.6	.	.	.
NC(=O)CNC(=O)C1CCCc2c1[nH]c1ccc(Cl)cc21 (configuration not stated)	-3.6	127.1	i	0.8	-4.7	.	.	.
O=C(NCc1nc2ccccc2[nH]1)c1ccc([N+](=O)[O-])cc1	-0.6	94.2	i	52.2*	-1.9	74.5*	1.7	39.5*
O=C(O)c1ccccc1C(=O)Nc1ccccc1NC(=O)c1ccccc1C(=O)O	-0.5	106.2	.	-2.2	-1.0	.	.	.
O=C(Nc1ccc(N2CCOCC2)c2nonc12)C1CCCC1	19.9	94.3	i	-0.4	5.1	.	.	.
O=C(NCc1nc2ccccc2[nH]1)c1ccc(S(=O)(=O)N2CCOCC2)cc1	0.2	104.9	i	11.8*	-0.6	21.0*	1.3	3.5
CCCn1c(O)c(N=NC(=O)CNC(=O)/C=C/c2ccc(OC)cc2)c2ccccc21	5.8	100.5	i	-1.2	5.4	.	.	.

Screening data: PubChem BioAssay, several laboratories
